# In ChEMBL document CHEMBL5058577, “EUbOPEN Chemogenomics Library 2 (Multiplex)” (2022):
# Tested on: U2OS
# Experiment: Multiplex assay against U2OS
# Type: toxicity, cell-based
# Conditions: human
# In short: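 Phenotypes for tubulin, mitochondrial mass and membrane permeability are expressed as per cents of healthy-nucleus cells. Cells were stained live at seeding with Hoechst33342, BioTracker Green Microtubule Cytoskeleton Dye, MitoTracker Red and Annexin V Alexa Fluor 680, then imaged after compound addition on a CQ1 microscope at 37°C and 5% CO2. Machine-learning gating in CellPathfinder separated Hoechst high-intensity objects from normal cells, divided normal cells by nuclear state (healthy, pyknosed, fragmented) and divided pyknosed cells into mitotic or apoptotic.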
# [1] = 12 h, 1 µM, compound concentration 1 uM, replicate 1
# [2] = 12 h, 1 µM, compound concentration 1 uM, replicate 2
# [3] = 12 h, 10 µM, compound concentration 10 uM, replicate 1
# [4] = 12 h, 10 µM, compound concentration 10 uM, replicate 2
# [5] = 24 h, 1 µM, compound concentration 1 uM, replicate 1
# [6] = 24 h, 1 µM, compound concentration 1 uM, replicate 2
# [7] = 24 h, 10 µM, compound concentration 10 uM, replicate 1
# [8] = 24 h, 10 µM, compound concentration 10 uM, replicate 2
# [9] = 48 h, 1 µM, compound concentration 1 uM, replicate 1
# [10] = 48 h, 1 µM, compound concentration 1 uM, replicate 2
# [11] = 48 h, 10 µM, compound concentration 10 uM, replicate 1
# [12] = 48 h, 10 µM, compound concentration 10 uM, replicate 2
smiles,measurement,setting,value
CN(C)CCCc1cc(C(=O)Nc2ccc(-c3ccncc3)cc2)ccc1O.Cl.Cl,Population Apoptotic (%),[1],89%
same,Population Fragmented Nuclei (%),[1],29%
same,Population Healthy Nuclei (%),[1],60%
same,Population Hoechst High Intensity Objects (%),[1],2%
same,Population Membrane Permeable-Phenotype (%),[1],6%
same,Population Mitochondria Different-Phenotype (%),[1],0%
same,Population Mitotic Cells (%),[1],10%
same,Population Normal (%),[1],97%
same,Population Pyknosed Nuclei (%),[1],9%
same,Population Tubulin-Different-Phenotype (%),[1],3%
same,Total Cell Count,[1],199
same,Population Apoptotic (%),[2],100%
same,Population Fragmented Nuclei (%),[2],10%
same,Population Healthy Nuclei (%),[2],75%
same,Population Hoechst High Intensity Objects (%),[2],0%
same,Population Membrane Permeable-Phenotype (%),[2],2%
same,Population Mitochondria Different-Phenotype (%),[2],1%
same,Population Mitotic Cells (%),[2],0%
same,Population Normal (%),[2],99%
same,Population Pyknosed Nuclei (%),[2],13%
same,Population Tubulin-Different-Phenotype (%),[2],0%
same,Total Cell Count,[2],124
same,Population Apoptotic (%),[3],77%
same,Population Fragmented Nuclei (%),[3],28%
same,Population Healthy Nuclei (%),[3],62%
same,Population Hoechst High Intensity Objects (%),[3],4%
same,Population Membrane Permeable-Phenotype (%),[3],7%
same,Population Mitochondria Different-Phenotype (%),[3],1%
same,Population Mitotic Cells (%),[3],22%
same,Population Normal (%),[3],95%
same,Population Pyknosed Nuclei (%),[3],9%
same,Population Tubulin-Different-Phenotype (%),[3],2%
same,Total Cell Count,[3],237
same,Population Apoptotic (%),[4],42%
same,Population Fragmented Nuclei (%),[4],24%
same,Population Healthy Nuclei (%),[4],63%
same,Population Hoechst High Intensity Objects (%),[4],1%
same,Population Membrane Permeable-Phenotype (%),[4],4%
same,Population Mitochondria Different-Phenotype (%),[4],8%
same,Population Mitotic Cells (%),[4],57%
same,Population Normal (%),[4],98%
same,Population Pyknosed Nuclei (%),[4],12%
same,Total Cell Count,[4],113
same,Population Apoptotic (%),[5],100%
same,Population Fragmented Nuclei (%),[5],28%
same,Population Healthy Nuclei (%),[5],65%
same,Population Hoechst High Intensity Objects (%),[5],2%
same,Population Membrane Permeable-Phenotype (%),[5],5%
same,Population Mitochondria Different-Phenotype (%),[5],2%
same,Population Mitotic Cells (%),[5],0%
same,Population Normal (%),[5],97%
same,Population Pyknosed Nuclei (%),[5],6%
same,Population Tubulin-Different-Phenotype (%),[5],3%
same,Total Cell Count,[5],247
same,Population Apoptotic (%),[6],94%
same,Population Fragmented Nuclei (%),[6],11%
same,Population Healthy Nuclei (%),[6],77%
same,Population Hoechst High Intensity Objects (%),[6],4%
same,Population Membrane Permeable-Phenotype (%),[6],7%
same,Population Mitochondria Different-Phenotype (%),[6],5%
same,Population Mitotic Cells (%),[6],5%
same,Population Normal (%),[6],95%
same,Population Pyknosed Nuclei (%),[6],11%
same,Population Tubulin-Different-Phenotype (%),[6],5%
same,Total Cell Count,[6],178
same,Population Apoptotic (%),[7],72%
same,Population Fragmented Nuclei (%),[7],28%
same,Population Healthy Nuclei (%),[7],58%
same,Population Hoechst High Intensity Objects (%),[7],4%
same,Population Membrane Permeable-Phenotype (%),[7],6%
same,Population Mitochondria Different-Phenotype (%),[7],3%
same,Population Mitotic Cells (%),[7],27%
same,Population Normal (%),[7],95%
same,Population Pyknosed Nuclei (%),[7],13%
same,Population Tubulin-Different-Phenotype (%),[7],1%
same,Total Cell Count,[7],257
same,Population Apoptotic (%),[8],66%
same,Population Fragmented Nuclei (%),[8],21%
same,Population Healthy Nuclei (%),[8],63%
same,Population Hoechst High Intensity Objects (%),[8],0%
same,Population Membrane Permeable-Phenotype (%),[8],4%
same,Population Mitochondria Different-Phenotype (%),[8],8%
same,Population Mitotic Cells (%),[8],33%
same,Population Normal (%),[8],100%
same,Population Pyknosed Nuclei (%),[8],15%
same,Population Tubulin-Different-Phenotype (%),[8],2%
same,Total Cell Count,[8],118
same,Population Apoptotic (%),[9],88%
same,Population Fragmented Nuclei (%),[9],25%
same,Population Healthy Nuclei (%),[9],69%
same,Population Hoechst High Intensity Objects (%),[9],3%
same,Population Membrane Permeable-Phenotype (%),[9],5%
same,Population Mitochondria Different-Phenotype (%),[9],3%
same,Population Mitotic Cells (%),[9],11%
same,Population Normal (%),[9],96%
same,Population Pyknosed Nuclei (%),[9],5%
same,Population Tubulin-Different-Phenotype (%),[9],3%
same,Total Cell Count,[9],338
same,Population Apoptotic (%),[10],93%
same,Population Fragmented Nuclei (%),[10],15%
same,Population Healthy Nuclei (%),[10],71%
same,Population Membrane Permeable-Phenotype (%),[10],7%
same,Population Mitotic Cells (%),[10],6%
same,Population Pyknosed Nuclei (%),[10],13%
same,Population Tubulin-Different-Phenotype (%),[10],4%
same,Total Cell Count,[10],259
same,Population Apoptotic (%),[11],74%
same,Population Fragmented Nuclei (%),[11],25%
same,Population Healthy Nuclei (%),[11],61%
same,Population Hoechst High Intensity Objects (%),[11],5%
same,Population Membrane Permeable-Phenotype (%),[11],5%
same,Population Mitochondria Different-Phenotype (%),[11],3%
same,Population Mitotic Cells (%),[11],25%
same,Population Normal (%),[11],94%
same,Population Pyknosed Nuclei (%),[11],12%
same,Population Tubulin-Different-Phenotype (%),[11],5%
same,Total Cell Count,[11],352
same,Population Apoptotic (%),[12],68%
same,Population Fragmented Nuclei (%),[12],20%
same,Population Healthy Nuclei (%),[12],63%
same,Population Hoechst High Intensity Objects (%),[12],4%
same,Population Membrane Permeable-Phenotype (%),[12],13%
same,Population Mitochondria Different-Phenotype (%),[12],8%
same,Population Mitotic Cells (%),[12],32%
same,Population Normal (%),[12],95%
same,Population Pyknosed Nuclei (%),[12],16%
same,Population Tubulin-Different-Phenotype (%),[12],9%
same,Total Cell Count,[12],160
